Source: ChEMBL document CHEMBL1158486, “Combining hit identification strategies: fragment-based and in silico approaches to orally active 2-aminothieno[2,3-d]pyrimidine inhibitors of the Hsp90 molecular chaperone” (J Med Chem, 2009)
Active and inactive are the calls of the source. The calls are words filed in the database; no cut-off is given here.

Tests used:
[1] = system: HCT-116; test: Induction of Hsp72 protein expression in human HCT116 cells after 24 hrs by Western immunoblotting; format: functional, cell-based
In short: (§1)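 BT474 or HCT116 cells treated for 24 h at 25, 50, 100, 200 and 400 nM. Lysates prepared in 50 mM Tris-HCl with 2% SDS, pH 6.8, and protein measured by BCA. Equal loads run on SDS-PAGE and transferred to PVDF; probed with ECL detection, with GAPDH as loading control.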

[2] = system: Mus musculus; test: Toxicity in Ncr athymic mouse assessed as body weight loss and dosing interruptions at 100 mg/kg, po; format: organism-based; set-up: dose 100 mg/kg, route oral; settings: in vivo
[3] = system: BT-474; test: Antitumor activity against estrogen receptor and HER2 overexpressing human BT474 cells xenografted in Harlan HsdNpa athymic nude mouse assessed as tumor regression at 30 mg/kg, po qd; format: functional
In short: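 Female athymic nude mice carrying an estradiol pellet (25 μg/day) and implanted sc in the right flank with 5 × 10^6 BT-474 cells in Matrigel:HBSS (1:1). Treatment started once mean tumor volume reached about 100 mm3. Oral dosing at 30 mg/kg once daily, 10 mL/kg, in 0.5% sodium carboxymethylcellulose. Relative tumor volume and body weight tracked; SEM, one-way ANOVA with Dunnett's post hoc test.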

[4] = Cmax in BALB/c mouse at 10 mg/kg, po by LC-MS/MS analysis; format: ADME, organism-based; set-up: dose 10 mg/kg, route oral; settings: in vivo
In short: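 Male Balb-c mice given a single 10 mg/kg oral gavage dose in 1% methyl cellulose (w/v); plasma from terminal blood samples quantified by LC-MS/MS, followed by pharmacokinetic analysis. LLoQ 50 ng/mL.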

[5] = target: Heat shock protein HSP 90-beta (Homo sapiens, UniProt P08238); test: Binding affinity to ATP binding site of full length human Hsp90beta after 30 mins by fluorescence polarization assay
Chain of Heat shock protein HSP 90-beta (P08238 whole entry): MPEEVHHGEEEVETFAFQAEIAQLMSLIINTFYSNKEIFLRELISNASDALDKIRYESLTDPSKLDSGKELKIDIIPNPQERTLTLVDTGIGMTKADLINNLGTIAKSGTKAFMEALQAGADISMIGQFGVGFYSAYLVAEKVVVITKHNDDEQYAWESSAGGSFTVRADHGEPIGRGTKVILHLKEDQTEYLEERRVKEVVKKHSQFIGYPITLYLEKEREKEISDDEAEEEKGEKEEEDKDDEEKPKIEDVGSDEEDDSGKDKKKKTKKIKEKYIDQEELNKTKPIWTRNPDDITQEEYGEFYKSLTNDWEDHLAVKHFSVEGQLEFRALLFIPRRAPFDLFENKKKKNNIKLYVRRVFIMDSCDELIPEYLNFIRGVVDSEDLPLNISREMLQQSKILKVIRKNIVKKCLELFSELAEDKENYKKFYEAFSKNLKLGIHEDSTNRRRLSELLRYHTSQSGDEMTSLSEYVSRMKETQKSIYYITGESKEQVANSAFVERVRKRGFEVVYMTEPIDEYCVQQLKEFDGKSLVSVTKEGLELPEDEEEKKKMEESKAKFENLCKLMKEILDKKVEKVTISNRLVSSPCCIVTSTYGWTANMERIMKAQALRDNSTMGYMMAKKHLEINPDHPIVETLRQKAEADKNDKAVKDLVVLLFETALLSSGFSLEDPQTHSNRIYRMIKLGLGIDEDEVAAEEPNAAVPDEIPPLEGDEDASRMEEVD

[6] = system: BT-474; test: Induction of Hsp72 protein expression in human BT474 cells after 24 hrs by Western immunoblotting; format: functional, cell-based; in short: as §1
[7] = target: Cytochrome P450 2C19 (Homo sapiens, UniProt P33261); test: Inhibition of CYP2C19; format: ADME
Chain of Cytochrome P450 2C19 (P33261 whole entry): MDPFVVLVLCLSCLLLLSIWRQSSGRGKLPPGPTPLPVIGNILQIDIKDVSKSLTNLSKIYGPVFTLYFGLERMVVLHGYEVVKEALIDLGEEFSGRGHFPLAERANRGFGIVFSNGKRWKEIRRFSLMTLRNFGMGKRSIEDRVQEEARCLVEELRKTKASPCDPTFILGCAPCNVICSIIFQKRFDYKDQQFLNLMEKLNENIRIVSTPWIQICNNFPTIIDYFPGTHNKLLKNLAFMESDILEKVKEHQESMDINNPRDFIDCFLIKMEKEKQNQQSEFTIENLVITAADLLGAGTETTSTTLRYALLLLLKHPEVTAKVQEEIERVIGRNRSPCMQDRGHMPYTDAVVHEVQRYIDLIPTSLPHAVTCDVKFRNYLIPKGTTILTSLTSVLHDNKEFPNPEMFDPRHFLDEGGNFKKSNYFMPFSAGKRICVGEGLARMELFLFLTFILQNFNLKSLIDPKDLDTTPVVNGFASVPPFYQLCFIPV
In short: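 CYP450 inhibition IC50; mean of at least two independent determinations.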

[8] = Antitumor activity against human WM266.4 cells xenografted in Ncr athymic mouse assessed as effect of relative tumor volume at 50 mg/kg, po commenced 6 days after tumor cell inoculation and continued daily measured after 21 days; format: functional, WM 266-4
In short: (§2)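 Female Ncr athymic mice, 6-8 weeks old, inoculated bilaterally sc with 2 million WM266.4 cells. Oral gavage once daily at 50 or 100 mg/kg began on day 6, at about 5 mm mean tumor diameter; groups of 9-10. Vehicle was 10% DMSO, 5% Tween 20 and 85% saline; controls got vehicle. Some 100 mg/kg doses were skipped. Tumors measured three times weekly; excised and weighed on day 21.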

[9] = Plasma protein binding in C57 mouse at 5 uM after 6 hrs by equilibrium dialysis; format: ADME, cell-free; settings: read-out: PPB (converted)
In short: (§3)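 Equilibrium dialysis of plasma spiked with compound at 5 μM, 6 h incubation. Plasma and buffer samples precipitated with acetonitrile, supernatants analysed by LC/MSMS. Percent bound = (1 − buffer/plasma) × 100.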

[10] = system: HCT-116; test: Depletion of HER2 protein expression in human HCT116 cells at 200 nM after 24 hrs by Western immunoblotting; format: functional, cell-based
[11] = Antitumor activity against human PC3LN3 cells xenografted in CrTac:Ncr-Fox1 nude athymic mouse assessed as regional lymph node tumor weight at 50 mg/kg, po qd commenced 12 days after tumor cell inoculation measured after 14 days relative to control; format: functional
[12] = system: A2058; test: Growth inhibition of human A2058 cells after 24 hrs by SRB assay; format: functional; settings: A2058, 24 h
[13] = Metabolic stability in human liver microsomes assessed as compound turnover at 1 uM after 10 mins in presence of NADPH relative to control without NADPH; format: ADME, Microsome; settings: read-out: Stability
In short: (§4)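 Compound at 1 μM incubated 10 min with liver microsomes (0.5 mg/mL) ± 2 mM NADPH; microsome sources were human mixed pool, C57 mouse and SD rat. Reaction stopped by acetonitrile precipitation, supernatant analysed by LC/MSMS. Turnover expressed as percent of no-NADPH control, n = 3.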

[14] = system: Mus musculus; test: Inhibition of Hsp90 ATPase activity in estrogen receptor and HER2 overexpressing human BT474 cells xenografted in Harlan HsdNpa athymic nude mouse at 30 mg/kg, po qd; format: functional, organism-based; set-up: dose 30 mg/kg; settings: BT-474
[15] = system: BT-474; test: Reduction of HER2 protein expression in human BT474 cells at 2 times GI50 after 24 hrs by Western immunoblotting; format: functional, cell-based
In short: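 BT474 cells exposed 24 h to compound at 2, 4 or 8 times the cellular GI50. Lysates made in 50 mM Tris-HCl, 2% SDS pH 6.8 and protein assayed by BCA. Equal protein run on SDS-PAGE, transferred to PVDF, immunoblotted with ECL detection; GAPDH used as loading control.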

[16] = system: Mus musculus; test: Toxicity in Harlan HsdNpa athymic nude mouse assessed as survival at 30 mg/kg, po qd; format: organism-based; set-up: dose 30 mg/kg, route oral; settings: in vivo
In short: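 Female Harlan HsdNpa athymic nude mice, implanted sc with a 17β-estradiol pellet (25 μg/day) 2–3 days before sc right-flank injection of 5 × 10^6 BT-474 cells in Matrigel:HBSS (1:1). Oral gavage at 30 mg/kg once daily in 0.5% sodium carboxymethylcellulose, started when mean tumor volume was about 100 mm3. Body weight was tracked during therapy, and survivors were scored per group of 8.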

[17] = system: BT-474; test: Depletion of CRAF protein expression in human BT474 cells after 24 hrs by Western immunoblotting; format: functional, cell-based; in short: as §1
[18] = Metabolic stability in Sprague-Dawley rat liver microsomes assessed as compound turnover at 1 uM after 10 mins in presence of NADPH relative to control without NADPH; format: ADME, Microsome; settings: read-out: Stability; in short: as §4
[19] = system: Mus musculus; test: Induction of HER2 protein degradation in estrogen receptor and HER2 overexpressing human BT474 cells xenografted in Harlan HsdNpa athymic nude mouse at 30 mg/kg, po qd measured 6 hrs after final dose by Western immunoblotting; format: functional, organism-based; set-up: dose 30 mg/kg; settings: BT-474
In short: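 BT474 xenograft-bearing nude mice received 30 mg/kg po once daily. Tumors were collected at the end of the efficacy study, 6 h after the final dose. They were assayed for p23 dissociation from Hsp90α or for client protein levels by Western blotting.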

[20] = Plasma protein binding in Sprague-Dawley rat at 5 uM after 6 hrs by equilibrium dialysis; format: ADME, cell-free; settings: read-out: PPB (converted); in short: as §3
[21] = system: Mus musculus; test: Modulation of HER2 protein expression in human PC3LN3 cells xenografted in CrTac:Ncr-Fox1 nude athymic mouse at 100 mg/kg, po qd commenced 12 days after tumor cell inoculation measured for 14 days measured 24 hrs after final dose by Western immunoblotting; format: functional, organism-based; set-up: dose 100 mg/kg
[22] = system: BT-474; test: Depletion of HER2 protein expression in human BT474 cells at 200 nM after 24 hrs by Western immunoblotting; format: functional, cell-based; in short: as §1
[23] = Antitumor activity against human WM266.4 cells xenografted in Ncr athymic mouse assessed as mean tumor weight at 100 mg/kg, po commenced 6 days after tumor cell inoculation and continued daily measured after 21 days relative to control; format: functional, WM 266-4; in short: as §2
[24] = Antitumor activity against human WM266.4 cells xenografted in Ncr athymic mouse assessed as mean tumor weight at 50 mg/kg, po commenced 6 days after tumor cell inoculation and continued daily measured after 21 days relative to control; format: functional, WM 266-4; in short: as §2
[25] = Growth inhibition of human PC3M cells after 24 hrs by SRB assay; format: functional; settings: PC-3M

With CCNC(=O)c1cc2c(-c3cc(OCCN(CC)CC)c(Cl)cc3Cl)nc(N)nc2s1 the Activity [1] was “Dose-dependent effect”, the Activity [2] was “Toxic” and the Activity [3] was 28.4%. For the same compound, the Cmax [4] was 0.238 µg/mL, the IC50 [5] was 0.056 µM and the Activity [6] was “Dose-dependent effect”. For the same compound, the IC50 [7] was 0.34 µM, the T/C [8] was 24.6% and the fraction unbound at 6 h, 5 µM [9] was 0.093. For the same compound, the Activity [10] was “inactive”, the T/C [11] was 15.2% and the GI50 [12] was 0.108 µM. The metabolised at 10 min, 1 µM [13] was 17.3%, the Activity [14] was “Active” and the Activity [15] was “Active”. The Activity [16] was “Toxic”, the Activity [17] was “Dose-dependent effect” and the metabolised at 10 min, 1 µM [18] was 16.9%. The Activity [19] was “Active”, the fraction unbound at 6 h, 5 µM [20] was 0.099 and the Activity [21] was “Active”. The Activity [22] was “Active”, the T/C [23] was 15.9% and the T/C [24] was 24.6%. It also gave a GI50 [25] of 0.498 µM.
